Reference: ChEMBL document CHEMBL1914446, “Pharmacophore identification, virtual screening and biological evaluation of prenylated flavonoids derivatives as PKB/Akt1 inhibitors” (Eur J Med Chem, 2011)
One block for each compound: values may come before it. Active and inactive are the calls of the source. The calls are words filed in the database; no cut-off is given here.

Tests used:
[1] = biological target: T1, RAC-alpha serine/threonine-protein kinase (Homo sapiens, UniProt P31749); experiment: Inhibition of GST-tagged PKB/Akt1 incubated for 5 mins before eNOS substrate and ATP addition measured after 30 mins by kinase assay
T1 sequence (P31749 whole entry): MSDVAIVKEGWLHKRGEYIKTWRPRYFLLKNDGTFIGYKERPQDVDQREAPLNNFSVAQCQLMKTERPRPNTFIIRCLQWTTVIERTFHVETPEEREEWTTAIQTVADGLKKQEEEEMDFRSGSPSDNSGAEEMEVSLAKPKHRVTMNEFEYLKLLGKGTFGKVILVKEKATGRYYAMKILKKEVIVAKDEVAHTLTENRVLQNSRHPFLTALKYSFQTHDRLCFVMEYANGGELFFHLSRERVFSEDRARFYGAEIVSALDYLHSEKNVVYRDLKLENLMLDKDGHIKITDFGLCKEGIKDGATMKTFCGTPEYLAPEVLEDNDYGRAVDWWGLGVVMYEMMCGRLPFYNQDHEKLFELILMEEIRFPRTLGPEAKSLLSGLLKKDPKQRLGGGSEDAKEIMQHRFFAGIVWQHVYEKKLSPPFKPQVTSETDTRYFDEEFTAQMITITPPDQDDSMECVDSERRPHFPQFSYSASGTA

[2] = test system: PC-3; experiment: Antiproliferative activity against human PC3 after 72 hrs by MTT assay; assay type: functional, cell-based; conditions: PC-3, 72 h
Summary of the method: (§1)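 MTT read-out: cells seeded at 4000 per well, attached overnight, exposed to compound over 1.0–100.0 µM for 72 h. MTT solution (5.0 mg/ml) added for a further 4 h at 37 °C, formazan dissolved in DMSO, absorbance at 570 nm. Triplicate wells in three independent experiments; IC50 from dose–effect analysis.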

[3] = test system: OVCAR-8; experiment: Down regulation of PKB/Akt phosphorylation at Ser-473 in human OVCAR8 cells at 20 uM by Western blot analysis; assay type: functional, cell-based
Summary of the method: (§2)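 OVCAR-8 cells treated, harvested, washed in ice-cold PBS and lysed in immunoprecipitation buffer with NaF, β-glycerophosphate, detergents and PMSF. Debris pelleted at 13,000 rpm for 30 min at 4 °C; protein measured by Bradford. Immunoblots probed for phospho-Akt Ser-473, phospho- and total GSK3, with GAPDH.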

[4] = test system: HL-60; experiment: Antiproliferative activity against human HL60 after 72 hrs by MTT assay; assay type: functional, cell-based; conditions: HL-60, 72 h; summary of the method: as §1
[5] = test system: OVCAR-8; experiment: Decrease in GSK3-beta protein level in human OVCAR8 cells at 20 uM by Western blot analysis; assay type: functional, cell-based; summary of the method: as §2
[6] = test system: OVCAR-8; experiment: Induction of apoptosis in human OVCAR8 cells assessed as apoptotic cells at 20 uM after 72 hrs by Annexin V-FITC/propidium iodide staining-based FACS analysis; assay type: functional
Summary of the method: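 OVCAR-8 cells (5 × 10^4 cells/ml) cultured in flasks and treated with vehicle or compound. After treatment, cells harvested and washed twice in ice-cold PBS, then stained with Annexin V-FITC/propidium iodide and analysed by flow cytometry.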

[7] = test system: OVCAR-8; experiment: Antiproliferative activity against human OVCAR8 after 72 hrs by MTT assay; assay type: functional, cell-based; conditions: OVCAR-8, 72 h; summary of the method: as §1
[8] = test system: OVCAR-8; experiment: Inhibition of PKB/Akt in human OVCAR8 cells assessed as decrease of GSK3-beta phosphorylation at 20 uM after Western blot analysis; assay type: cell-based; summary of the method: as §2
[9] = biological target: T1, RAC-alpha serine/threonine-protein kinase; experiment: Inhibition of GST-tagged PKB/Akt1 incubated for 5 mins before eNOS substrate and ATP addition at > 50 uM measured after 30 mins by kinase assay
Summary of the method: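 HTScan PKB/Akt1 kit: active recombinant GST-Akt1 (4 ng) in kinase buffer (Tris-HCl pH 7.5, MgCl2, β-glycerophosphate, Na3VO4, DTT) preincubated with compound or DMSO vehicle 5 min at room temperature. ATP/substrate cocktail with eNOS substrate added. Reaction stopped with 50 mM EDTA (pH 8.0); activity read per kit instructions. H-89 as positive control.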

SMILES: CC(C)=CCc1cc2c(=O)cc(-c3ccc(O)cc3O)oc2cc1O
IC50 [1]: Not Active

SMILES: CC(C)=CCc1c(O)cc(O)c2c(=O)cc(-c3ccc(O)c(O)c3)oc12
IC50 [2]: 18.6 µM
Activity [3]: Active
IC50 [4]: 3.31 µM
Activity [5]: inactive
Activity [6]: 49.11%
IC50 [7]: 16.6 µM
IC50 ([1]; read-out: IC50): 3.9 µM
inhibition [8]: Active

SMILES: CC(C)=CCc1c(O)cc2oc(-c3ccc(O)cc3O)cc(=O)c2c1O
IC50 ([1]; read-out: IC50): 54.5 µM

SMILES: CC(C)=CCc1c(O)cc2oc(-c3ccc(O)c(O)c3)cc(=O)c2c1O
IC50 [2]: 14.6 µM
Activity [3]: Active
IC50 [4]: 2.5 µM
Activity [5]: inactive
Activity [6]: 40.19%
IC50 [7]: 23.8 µM
IC50 ([1]; read-out: IC50): 5.4 µM
inhibition [8]: Active

SMILES: CC(C)=CCc1c(O)cc(O)c(C(=O)/C=C/c2ccc(O)cc2)c1O [DEMETHYLXANTHOHUMOL]
IC50 ([1]; read-out: IC50): 144 µM

The remaining lines, values ahead:

IC50 ([1]; read-out: IC50): 85.9 µM
SMILES: CC(C)=CCc1cc(C(=O)/C=C/c2cccc(O)c2)c(O)cc1O

IC50 [1]: Not Active
SMILES: O=c1cc(CSc2nnc(O)n2C2Cc3ccccc3C2)c2ccc(O)cc2o1

inhibition [9]: 19.6%
IC50 ([1]; read-out: IC50): > 50 µM
SMILES: CC(=O)Nc1cccc(-n2nnc(SCC(=O)NCc3cccs3)n2)c1

IC50 [1]: Not Active
SMILES: Cc1ccc(S(=O)(=O)OC[C@H]2O[C@@H](n3cnc4c(=O)[nH]c(NC(=O)C(C)C)nc43)C[C@H]2O)cc1
